Screens (PubChem)
An excerpt weighted towards active compounds, which were near 2.3% of everything screened.
MEKK3 PB1 HTS: modulators (inhibitors or enhancers) of MEK5 binding to human MEKK3 PB1 domain | Q99759 | bead-based flow cytometry, Alexa488-MEK5 binding to MEKK3; actives lie on both sides; 0 = blocked by unlabeled MEK5, 100 = vehicle | binding response (% of control), % at 10 µM | hit rate 1.4% among 290,000;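 active means binding response more than 3 SD above or below the average of its plate-row segment, actives on both sides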;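 further: Alexa488 bead fluorescence after subtracting the streptavidin-only scavenger bead signal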
Target sequence (Q99759 whole entry, looked up, the tested form may be a part): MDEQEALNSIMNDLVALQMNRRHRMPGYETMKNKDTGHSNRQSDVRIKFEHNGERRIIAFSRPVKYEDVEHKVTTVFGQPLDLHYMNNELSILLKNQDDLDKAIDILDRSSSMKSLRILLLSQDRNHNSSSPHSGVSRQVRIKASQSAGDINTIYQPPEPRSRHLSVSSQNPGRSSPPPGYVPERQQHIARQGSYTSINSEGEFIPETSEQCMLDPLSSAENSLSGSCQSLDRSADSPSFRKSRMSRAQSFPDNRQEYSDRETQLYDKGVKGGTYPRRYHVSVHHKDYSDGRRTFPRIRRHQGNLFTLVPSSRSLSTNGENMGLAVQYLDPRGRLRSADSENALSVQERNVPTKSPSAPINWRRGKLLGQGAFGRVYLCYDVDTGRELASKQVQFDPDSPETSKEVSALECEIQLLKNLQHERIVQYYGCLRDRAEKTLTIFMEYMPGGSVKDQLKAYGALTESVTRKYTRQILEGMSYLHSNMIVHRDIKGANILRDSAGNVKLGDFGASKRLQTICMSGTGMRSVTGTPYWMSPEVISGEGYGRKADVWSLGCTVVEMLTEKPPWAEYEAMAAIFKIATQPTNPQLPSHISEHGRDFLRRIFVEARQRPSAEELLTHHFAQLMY
MEKK2wt PB1 HTS: raises or lowers MEK5 binding to wildtype human MEKK2 PB1 domain; binding response (% of control), % at 10 µM; Q9Y2U5; hit rate 1.1% among 290,000; bead flow cytometry, Alexa488-MEK5 binding to MEKK2 WT; actives lie on both sides; in the data active means binding response below about 67% or above about 130%
Arrestin-AP2 inh: human beta-arrestin and AP2 interaction inhibition. hit rate 0.31% among 340,000. FITC-arrestin peptide / GST-AP2 beads, flow cytometry; AP2 beta2 appendage carries R879A mutation. AID 504490. inhibition, % at 10 µM;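 active means inhibition above a set limit, near 3 SD of compounds lacking own fluorescence, cut at about 54% in these data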;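 further: plate controls were DMSO wells for no effect and 5 µM unlabelled arrestin peptide for full effect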
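Assay system: GST-AP2 R879A bound to glutathione beads, E. coli-expressed; Medium: PBS with 0.05% Tween 20 and 0.1% BSA; Also added: fluorescein-tagged arrestin peptide at 50 nM final; Timing: 12 min plus 1 h, RT; Measured by: flow cytometry, FL1 (488/535 nm); Evaluation: percent drop in bead-associated FITC signal.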
MEKK2mut PB1 HTS: signal of MEK5 binding to mutant human MEKK2 PB1 domain; bead flow cytometry, Alexa488-MEK5 binding to MEKK2 mutant; percent response, % at 10 µM; hit rate 0.35% among 290,000; AID 1530; in the data active means percent response above about 24%, passing the limit was not always enough
MEKK2wt confirm: raises or lowers MEK5 binding to wildtype human MEKK2, retest; shares compounds with MEKK3 PB1 HTS; binding response (% of control), % at 10 µM; hit rate 2.4% among 5,900; bead flow cytometry, Alexa488-MEK5 binding to MEKK2 WT; actives lie on both sides; in the data active means binding response below about 16% or above about 210%; inactive means in between
MEKK2mut confirm: signal of MEK5 binding to mutant human MEKK2, retest; shares compounds with MEKK3 PB1 HTS; bead flow cytometry, Alexa488-MEK5 binding to MEKK2 mutant; percent response, % at 10 µM; hit rate 2% among 5,900; AID 1893; in the data active means percent response mostly above about 71%, no sharp cut-off; inactive means mostly below about 38%;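 further: higher means compound restores mutant binding toward wildtype level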
MEKK3-MEK5 inh: confirmation of inhibitors of MEK5 binding to human MEKK3; binding response (% of control), % at 10 µM; hit rate 1.8% among 5,900; shares compounds with MEKK3 PB1 HTS; bead flow cytometry, Alexa488-MEK5 binding to MEKK3; active compounds read low;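 active means binding response below 72% of control, or above a set upper limit, though filed actives all read lower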;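 further: 100% = DMSO only wells and 0% = binding blocked by excess unlabeled MEK5; lower values mean stronger disruption of MEK5 binding to MEKK3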
The depositor's hits bear a star; · = no result given; [ ] = dose if it differs, or a comment.

SMILES	MEKK3 PB1 HTS	MEKK2wt PB1 HTS	Arrestin-AP2 inh	MEKK2mut PB1 HTS	MEKK2wt confirm	MEKK2mut confirm	MEKK3-MEK5 inh
CCOc1ccccc1NC(=O)NCc1cccnc1	43.0*[inhibitor]	49.0	4.8	-16.0	96.0	-5.0	99.0
Clc1ccccc1OCc1nn[nH]n1	131.0*	118.0	-10.7	27.0	107.0	2.0	103.0
COc1cccc(CNC(=O)c2ccc(N3CCOCC3)c([N+](=O)[O-])c2)c1	101.0	99.0	17.9	1.0	·	·	·
N#CCCN1CCN(C(=O)c2c(N)no[n+]2[O-])CC1	128.0*	112.0	-20.9	0.0	99.0	-5.0	102.0
O=C1N/C(=N/S(=O)(=O)Cc2ccccc2)S/C1=C/c1ccc2c(c1)OCO2	102.0	101.0	7.0	1.0	·	·	·
C/C(=N\NC(=S)Nc1cccc(C)c1)c1ccco1	7.0*[inhibitor]	9.0*[inhibitor]	15.3	-18.0	106.0	5.0	105.0
COCCn1c(=O)c2cc3c(=O)n(CCOC)c(=O)c3cc2c1=O	102.0	99.0	0.3	3.0	·	·	·
COC(=O)C[C@H]1C=C[C@@H](C(C(=O)OC)C(=O)OC)CN1C(C)=O	·	·	-4.9	·	·	·	·
CCOC(=O)c1sc2nc(C(C)C)c3c(c2c1N)CC(C)(C)OC3	101.0	104.0	5.7	6.0	·	·	·
CC(=O)C1=C(O)C(=O)N(Cc2ccco2)C1c1cccc(F)c1 (configuration not stated)	129.0*	113.0	12.3	0.0	97.0	-7.0	96.0
CCCC1=Nc2cc(C(=O)N3CCC(C(=O)OCC)CC3)ccc2Sc2ccccc21	99.0	100.0	2.1	2.0	·	·	·
COc1ccc(C2c3c(ccc4ccccc34)Oc3ncn4nc(-c5ccco5)nc4c32)cc1 (configuration not stated)	126.0	106.0	8.3	1.0	·	·	·
CC(=O)c1ccc(NC(=O)C(C)OC(=O)/C=C/c2ccco2)cc1 (configuration not stated)	·	·	-8.4	·	·	·	·
O=C(NCc1nc(-c2ccc(C(F)(F)F)cc2)no1)Nc1cc(Cl)cc(Cl)c1	136.0*	179.0*	7.0	52.0*	151.0	46.0	108.0
COCCNC(=O)c1c(NC(=O)c2nc(SC)ncc2Cl)sc2c1CCCC2	82.0*[inhibitor]	82.0	12.7	-10.0	106.0	4.0	104.0
c1ccc(CCC2CCCCN2Cc2cn[nH]c2-c2cc3ccccc3o2)nc1 (configuration not stated)	99.0	114.0	13.0	5.0	·	·	·
O=C(O)c1sccc1Oc1ccc(NS(=O)(=O)c2ccccc2)cc1	100.0	101.0	32.9	2.0	·	·	·
CCN1C(=O)N(CC)C2NC(=S)NC21 (configuration not stated)	103.0	106.0	-3.4	4.0	·	·	·
O=C(c1ccncc1)N1CCN(S(=O)(=O)c2cccc(C(F)(F)F)c2)CC1	·	·	2.7	·	·	·	·
CN(C)CCNC(=O)c1cc2c(s1)-c1ccc(Cl)cc1SC2	110.0	181.0*	4.3	40.0*	152.0	27.0	106.0
COc1ccc(C(CCNC(C)c2ccccc2)C(C)C)cc1 (configuration not stated)	103.0	118.0	6.2	10.0	·	·	·
CN(C)CCCN(C(=O)CCSc1ccccc1)c1nc2cc3c(cc2s1)OCO3	110.0	153.0*	4.0	12.0	126.0	10.0	99.0
Cc1cc2cc(CNC(=O)c3ccc4c(c3)OCO4)ccc2n1C	65.0*[inhibitor]	-11.0*	12.1	-19.0	102.0	4.0	101.0
COc1cccc(CC(=O)Nc2ccc(S(=O)(=O)Nc3nc(C)cc(C)n3)cc2)c1	102.0	102.0	-14.2	-1.0	·	·	·
O=C1/C(=C/c2ccncc2)SC(=S)N1N1CCOCC1	42.0*[inhibitor]	37.0*[inhibitor]	16.5	-12.0	99.0	-4.0	103.0
SMILES	MEKK3 PB1 HTS	MEKK2wt PB1 HTS	Arrestin-AP2 inh	MEKK2mut PB1 HTS	MEKK2wt confirm	MEKK2mut confirm	MEKK3-MEK5 inh
C=CCn1c(SCC(=O)N2N=C(c3ccco3)CC2c2ccco2)nnc1-c1ccncc1 (configuration not stated)	66.0*[inhibitor]	94.0	6.5	-1.0	113.0	12.0	106.0
O=C(Nc1cc(C(F)(F)F)ccc1N1CCCC1)C1CCCO1 (configuration not stated)	·	·	-5.1	·	·	·	·
Cc1ccccc1NC(=O)COC(=O)C1(C)CC1(Cl)Cl (configuration not stated)	2.0*[inhibitor]	1.0*[inhibitor]	6.6	-20.0	93.0	-10.0	89.0
O=c1[nH]c(/C=C/c2ccccc2[N+](=O)[O-])nc2ccccc12	132.0*	110.0	-7.5	0.0	89.0	-5.0	89.0
O=C(Cc1cccc(NC(=O)C2CCCN(C(=O)CCc3ccccc3)C2)c1)Nc1ccc(C(=O)N2CCOCC2)cc1 (configuration not stated)	·	·	-9.4	·	·	·	·
Cc1ncoc1C(=O)N1CCCC(C(=O)c2ccc(-c3ccccc3)cc2)C1 (configuration not stated)	97.0	91.0	13.3	-7.0	·	·	·
CC(C)Cc1nc2ccccc2n1CCc1ccccc1	104.0	103.0	2.7	1.0	·	·	·
COc1ccc(NC(=O)/C(=C\c2ccc(OC)c(OC)c2)NC(=O)c2ccco2)cc1	100.0	104.0	-7.6	5.0	·	·	·
CC(=O)Nc1nnc(C2=COCCO2)o1	58.0*[inhibitor]	78.0	-13.7	-4.0	101.0	-1.0	99.0
Cc1cccc(C(=O)Nc2sc3c(c2C(=O)O)CCC3)c1	75.0*[inhibitor]	84.0	23.2	-14.0	96.0	-8.0	98.0
CCCCc1c(O)c2cccc3c2n(c1=O)CCC3	·	·	-1.6	·	·	·	·
C#CCOCCOCCOCCNc1nc(N2CCN(C(=O)[C@H]([C@@H](C)CC)n3cc([C@@H](N)CO)nn3)CC2)nc(N2CCN(C(=O)[C@H](Cc3ccc(O)cc3)n3cc([C@@H](N)C(C)CC)nn3)CC2)n1 (some centres not stated)	106.0	111.0	-9.1	11.0	·	·	·
Cc1nn(CCOc2ccccc2)c(=O)n1-c1ccccc1	104.0	98.0	7.5	0.0	·	·	·
Cc1cccc(-c2cc3nc4c(c(NCc5ccco5)n3n2)CCCC4)c1	110.0	136.0*	1.2	16.0	108.0	1.0	104.0
COc1ccc(S(=O)(=O)N(C)CC(=O)Nc2ccccc2SC)cc1Cl	82.0*[inhibitor]	89.0	12.4	-8.0	102.0	3.0	107.0
Cc1c(C(=O)Nc2ccc(Cl)cc2)c2ccccn2c1C(=O)c1ccccc1	126.0*	116.0	14.9	5.0	83.0	-4.0	87.0
O=C(NC1CCCC1)C(c1ccc(F)cc1)N(Cc1ccc(F)cc1)C(=O)CCl (configuration not stated)	98.0	97.0	25.1	-1.0	·	·	·
